Laboratory results from ChEMBL document CHEMBL1152329, “The marine sponge Diacarnus bismarckensis as a source of peroxiterpene inhibitors of Trypanosoma brucei, the causative agent of sleeping sickness” (J Nat Prod, 2009).
In brackets after ≈: the same amount, converted by molar mass.

Assays:
Format in all cases: functional, organism-based
[1] = test system: Trypanosoma brucei brucei; assay: Antitrypanosomal activity against Trypanosoma brucei brucei 221 after 48 hrs; conditions: Trypanosoma brucei, 221, 48 h
In short: (§1)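 T. brucei brucei strain 221 cultured in complete HMI-9 with 10% FBS, 10% Serum Plus and penicillin/streptomycin; seeded at 1×10^5 per mL and exposed to test samples delivered in 10% DMSO for 48 h at 37 °C, 5% CO2. Vehicle wells served as 0% inhibition and 1 mM thimerosal stock as 100%. Viability read as ATP bioluminescence after CellTiter-Glo lysis.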

[2] = test system: Trypanosoma brucei rhodesiense; assay: Antitrypanosomal activity against Trypanosoma brucei rhodesiense STIB 900
[3] = test system: Trypanosoma brucei rhodesiense; assay: Antitrypanosomal activity against Trypanosoma brucei rhodesiense trypomastigotes after 72 hrs
[4] = test system: Trypanosoma brucei; assay: Antitrypanosomal activity against Trypanosoma brucei; in short: as §1

C=C1CCC[C@@H]2[C@@](C)(CC[C@]3(C)CC[C@H]([C@@H](C)C(=O)O)OO3)[C@H](C)CC[C@@]12C
IC50 [1]: 1 µg/mL (≈ 2.55 µM)

CC(C)(N)CNC(=O)CC1CC[C@]2(CC1)OC[C@]1(O2)C2CC3CC(C2)CC1C3 (stereo partly specified)
IC50 [2]: 0.9 µg/mL (≈ 2.3 µM)

COC(=O)[C@H](C)[C@H](O)CC[C@](C)(O)CCCC(C)CCC(=O)C(C)(C)CCCC(C)=O (stereo partly specified)
IC50 [1]: > 25 µg/mL

C=C1CCC[C@@H]2[C@@](C)(CC[C@]3(C)CC[C@H]([C@@H](C)C(=O)OC)OO3)[C@H](C)CC[C@@]12C
IC50 [1]: 2 µg/mL (≈ 4.92 µM)

C=C1CCCC(C)(C)C1CC[C@]1(C)CC[C@@H]([C@@H](C)C(=O)OC)OO1 (stereo partly specified)
IC50 [1]: 2 µg/mL (≈ 5.91 µM)

N=C(N)c1ccc(OCCCCCOc2ccc(C(=N)N)cc2)cc1 [PENTAMIDINE]
IC50 [3]: 0.4 µg/mL (≈ 1.17 µM)

COC(=O)[C@H](C)[C@@H]1CC[C@@](C)(CC/C=C(\C)CCC(=O)C(C)(C)CCCC(C)=O)OO1
IC50 [1]: 3 µg/mL (≈ 6.84 µM)

ClCCl [METHYLENE CHLORIDE]
IC50 [4]: 0.3 µg/mL

C[C@@H]1CC[C@H]2[C@@H](C)C(=O)O[C@@H]3O[C@@]4(C)CC[C@@H]1[C@]32OO4 [ARTEMISININ]
IC50 [2]: 25 µg/mL (≈ 88.5 µM)
IC50 [3]: 6 µg/mL (≈ 21.3 µM)

C=C1CCC[C@@H]2[C@@H](CC[C@@]3(C)CC[C@H]([C@H](C)C(=O)O)OO3)[C@H](C)CC[C@@]12C [SIGMOSCEPTRELLIN B]
IC50 [4]: 0.2 µg/mL (≈ 0.528 µM)
IC50 [1]: 0.2 µg/mL (≈ 0.528 µM)

CC(C)(N)CNC(=O)C[C@H]1CC[C@]2(CC1)OO[C@]1(O2)C2CC3CC(C2)CC1C3 [OZ277]
IC50 [2]: 0.6 µg/mL (≈ 1.53 µM)

CC(=O)CCCC(C)(C)C(=O)CC/C(C)=C/CC[C@]1(C)CC[C@H]([C@@H](C)C(=O)O)OO1 [(+)-MUQUBILONE B]
IC50 [1]: 2 µg/mL (≈ 4.71 µM)

COC(=O)[C@H](C)[C@H]1CC[C@@](C)(CC/C=C(\C)CCC(=O)C(C)(C)CCCC(C)=O)OO1
IC50 [1]: 5 µg/mL (≈ 11.4 µM)

CC1=C(CC/C(C)=C/CC[C@]2(C)CC[C@H]([C@@H](C)C(=O)O)OO2)C(C)(C)CCC1
IC50 [1]: 0.9 µg/mL (≈ 2.29 µM)
